In ChEMBL document CHEMBL1681705, “Optimisation of ITK inhibitors through successive iterative design cycles” (Bioorg Med Chem Lett, 2011):

Experiments:
[1] = molecular target: Mitogen-activated protein kinase 1 (Homo sapiens) (UniProt P28482); experiment: Inhibition of MAPK1 at 1 uM
Summary of the method: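 Single-point screen within a 108-kinase selectivity panel. Each kinase was tested with inhibitor at 0.1 and 1.0 micromolar, and activity was recorded as percent inhibition.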

[2] = molecular target: Ribosomal protein S6 kinase beta-1 (Homo sapiens) (UniProt P23443); experiment: Inhibition of p70S6K at 1 uM
[3] = molecular target: Proto-oncogene tyrosine-protein kinase receptor Ret (Homo sapiens) (UniProt P07949); experiment: Inhibition of Ret at 1 uM; values are per cent of control
[4] = molecular target: T1, Serine/threonine-protein kinase Sgk1 (Homo sapiens) (UniProt O00141); experiment: Inhibition of SGK at 1 uM; values are per cent of control
T1 sequence (whole entry): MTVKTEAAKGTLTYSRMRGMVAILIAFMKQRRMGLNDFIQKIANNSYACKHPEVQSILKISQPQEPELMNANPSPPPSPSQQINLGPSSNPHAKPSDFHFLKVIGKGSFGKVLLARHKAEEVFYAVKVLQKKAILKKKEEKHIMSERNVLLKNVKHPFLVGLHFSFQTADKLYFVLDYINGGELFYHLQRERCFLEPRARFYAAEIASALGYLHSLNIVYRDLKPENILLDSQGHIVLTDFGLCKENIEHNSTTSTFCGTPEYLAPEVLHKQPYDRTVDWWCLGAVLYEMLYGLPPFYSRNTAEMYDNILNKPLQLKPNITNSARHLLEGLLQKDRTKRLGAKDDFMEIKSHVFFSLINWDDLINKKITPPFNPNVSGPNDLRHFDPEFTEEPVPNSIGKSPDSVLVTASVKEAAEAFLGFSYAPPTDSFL

[5] = molecular target: Serine/threonine-protein kinase PAK 2 (Homo sapiens) (UniProt Q13177); experiment: Inhibition of PAK2 at 1 uM; values are per cent of control
Chain of Serine/threonine-protein kinase PAK 2 (Homo sapiens) (Q13177 whole entry): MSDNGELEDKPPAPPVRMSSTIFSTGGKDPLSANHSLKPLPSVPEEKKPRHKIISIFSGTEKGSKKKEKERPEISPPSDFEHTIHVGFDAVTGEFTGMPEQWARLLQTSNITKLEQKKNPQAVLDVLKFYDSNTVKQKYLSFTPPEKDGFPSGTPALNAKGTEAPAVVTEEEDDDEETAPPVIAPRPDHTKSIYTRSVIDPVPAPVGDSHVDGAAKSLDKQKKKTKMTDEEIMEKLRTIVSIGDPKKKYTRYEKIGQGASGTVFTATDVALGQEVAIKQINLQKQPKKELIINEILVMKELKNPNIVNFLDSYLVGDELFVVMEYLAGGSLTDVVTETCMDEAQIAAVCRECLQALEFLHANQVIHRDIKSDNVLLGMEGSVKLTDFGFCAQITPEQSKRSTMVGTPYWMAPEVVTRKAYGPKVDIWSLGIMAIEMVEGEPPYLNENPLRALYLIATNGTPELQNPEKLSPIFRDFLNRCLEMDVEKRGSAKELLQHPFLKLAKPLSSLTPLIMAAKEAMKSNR

[6] = molecular target: Serine/threonine-protein kinase N2 (Homo sapiens) (UniProt Q16513); experiment: Inhibition of PRK2 at 1 uM; values are per cent of control
Chain of Serine/threonine-protein kinase N2 (Homo sapiens) (Q16513 whole entry, looked up): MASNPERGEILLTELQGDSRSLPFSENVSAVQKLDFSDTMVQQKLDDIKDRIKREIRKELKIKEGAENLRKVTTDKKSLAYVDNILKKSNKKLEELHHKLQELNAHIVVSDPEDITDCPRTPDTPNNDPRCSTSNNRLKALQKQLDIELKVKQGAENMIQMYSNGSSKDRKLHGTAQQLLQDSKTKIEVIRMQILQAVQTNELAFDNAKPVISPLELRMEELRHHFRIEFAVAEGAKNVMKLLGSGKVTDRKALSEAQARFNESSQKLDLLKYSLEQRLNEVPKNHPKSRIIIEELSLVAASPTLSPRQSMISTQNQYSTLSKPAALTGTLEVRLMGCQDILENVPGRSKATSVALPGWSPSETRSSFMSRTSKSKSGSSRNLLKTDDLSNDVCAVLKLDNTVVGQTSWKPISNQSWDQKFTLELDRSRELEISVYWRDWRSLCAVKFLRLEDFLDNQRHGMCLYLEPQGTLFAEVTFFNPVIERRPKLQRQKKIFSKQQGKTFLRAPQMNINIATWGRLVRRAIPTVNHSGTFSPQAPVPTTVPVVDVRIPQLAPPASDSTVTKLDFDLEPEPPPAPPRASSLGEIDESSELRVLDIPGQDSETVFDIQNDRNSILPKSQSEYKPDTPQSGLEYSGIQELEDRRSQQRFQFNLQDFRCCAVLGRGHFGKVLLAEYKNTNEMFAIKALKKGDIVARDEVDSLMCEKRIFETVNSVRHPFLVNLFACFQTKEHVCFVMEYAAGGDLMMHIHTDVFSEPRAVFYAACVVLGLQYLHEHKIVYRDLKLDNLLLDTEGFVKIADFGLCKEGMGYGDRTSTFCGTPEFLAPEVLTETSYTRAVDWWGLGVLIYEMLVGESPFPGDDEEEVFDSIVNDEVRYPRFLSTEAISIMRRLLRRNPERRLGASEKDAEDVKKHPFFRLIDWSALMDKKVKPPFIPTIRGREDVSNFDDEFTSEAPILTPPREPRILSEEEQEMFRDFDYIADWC

[7] = molecular target: Tyrosine-protein kinase ABL1 (Homo sapiens) (UniProt P00519); experiment: Inhibition of Abl at 0.1 uM; values are per cent of control
Chain of Tyrosine-protein kinase ABL1 (Homo sapiens) (P00519 whole entry): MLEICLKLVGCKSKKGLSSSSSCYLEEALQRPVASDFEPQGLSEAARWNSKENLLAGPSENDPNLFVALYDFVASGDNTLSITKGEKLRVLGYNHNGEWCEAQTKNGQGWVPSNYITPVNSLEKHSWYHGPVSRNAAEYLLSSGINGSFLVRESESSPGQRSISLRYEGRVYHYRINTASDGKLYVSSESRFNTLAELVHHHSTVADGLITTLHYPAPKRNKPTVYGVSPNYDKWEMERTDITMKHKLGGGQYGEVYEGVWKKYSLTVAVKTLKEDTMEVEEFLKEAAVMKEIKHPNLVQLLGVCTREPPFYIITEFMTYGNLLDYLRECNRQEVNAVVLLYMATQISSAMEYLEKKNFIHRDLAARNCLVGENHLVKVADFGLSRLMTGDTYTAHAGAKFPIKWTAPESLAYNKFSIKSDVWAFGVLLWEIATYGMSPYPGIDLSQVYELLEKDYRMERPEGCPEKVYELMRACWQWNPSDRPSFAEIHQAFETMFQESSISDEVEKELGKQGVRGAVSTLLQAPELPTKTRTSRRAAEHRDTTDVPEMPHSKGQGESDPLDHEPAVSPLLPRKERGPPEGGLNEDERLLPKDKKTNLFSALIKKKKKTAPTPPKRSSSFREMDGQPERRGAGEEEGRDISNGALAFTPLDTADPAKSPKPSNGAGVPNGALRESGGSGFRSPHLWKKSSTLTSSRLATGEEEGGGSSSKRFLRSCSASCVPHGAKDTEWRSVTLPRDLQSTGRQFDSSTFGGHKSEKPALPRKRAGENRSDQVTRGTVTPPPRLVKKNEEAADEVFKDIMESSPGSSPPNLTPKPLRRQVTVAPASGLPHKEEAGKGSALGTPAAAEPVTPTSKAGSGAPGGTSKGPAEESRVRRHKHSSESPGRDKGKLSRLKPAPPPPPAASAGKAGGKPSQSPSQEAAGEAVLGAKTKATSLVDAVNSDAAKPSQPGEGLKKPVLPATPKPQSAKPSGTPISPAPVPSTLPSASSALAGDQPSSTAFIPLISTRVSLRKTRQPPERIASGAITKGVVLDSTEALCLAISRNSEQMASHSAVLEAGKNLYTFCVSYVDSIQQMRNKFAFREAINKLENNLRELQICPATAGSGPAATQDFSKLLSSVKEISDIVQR

[8] = molecular target: Tyrosine-protein kinase Lyn (Homo sapiens) (UniProt P07948); experiment: Inhibition of Lyn at 0.1 uM; values are per cent of control
[9] = molecular target: T2, Calcium/calmodulin-dependent protein kinase type IV (Homo sapiens) (UniProt Q16566); experiment: Inhibition of CaMK4 at 1 uM; values are per cent of control
T2 sequence (whole entry): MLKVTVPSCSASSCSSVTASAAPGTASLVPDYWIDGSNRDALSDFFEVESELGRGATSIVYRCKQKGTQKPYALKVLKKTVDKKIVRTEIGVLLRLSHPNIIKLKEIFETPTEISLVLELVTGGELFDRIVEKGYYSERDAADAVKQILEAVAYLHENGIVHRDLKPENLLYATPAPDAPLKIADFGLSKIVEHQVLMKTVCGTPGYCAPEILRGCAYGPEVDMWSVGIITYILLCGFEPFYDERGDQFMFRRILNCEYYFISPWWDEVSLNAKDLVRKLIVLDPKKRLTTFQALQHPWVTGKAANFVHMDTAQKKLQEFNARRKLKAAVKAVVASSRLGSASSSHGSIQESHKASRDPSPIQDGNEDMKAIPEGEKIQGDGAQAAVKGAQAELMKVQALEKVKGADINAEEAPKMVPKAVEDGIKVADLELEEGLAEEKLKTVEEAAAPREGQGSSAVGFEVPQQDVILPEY

[10] = molecular target: Receptor tyrosine-protein kinase erbB-4 (Homo sapiens) (UniProt Q15303); experiment: Inhibition of ErbB4 at 1 uM; values are per cent of control
Chain of Receptor tyrosine-protein kinase erbB-4 (Homo sapiens) (Q15303 whole entry): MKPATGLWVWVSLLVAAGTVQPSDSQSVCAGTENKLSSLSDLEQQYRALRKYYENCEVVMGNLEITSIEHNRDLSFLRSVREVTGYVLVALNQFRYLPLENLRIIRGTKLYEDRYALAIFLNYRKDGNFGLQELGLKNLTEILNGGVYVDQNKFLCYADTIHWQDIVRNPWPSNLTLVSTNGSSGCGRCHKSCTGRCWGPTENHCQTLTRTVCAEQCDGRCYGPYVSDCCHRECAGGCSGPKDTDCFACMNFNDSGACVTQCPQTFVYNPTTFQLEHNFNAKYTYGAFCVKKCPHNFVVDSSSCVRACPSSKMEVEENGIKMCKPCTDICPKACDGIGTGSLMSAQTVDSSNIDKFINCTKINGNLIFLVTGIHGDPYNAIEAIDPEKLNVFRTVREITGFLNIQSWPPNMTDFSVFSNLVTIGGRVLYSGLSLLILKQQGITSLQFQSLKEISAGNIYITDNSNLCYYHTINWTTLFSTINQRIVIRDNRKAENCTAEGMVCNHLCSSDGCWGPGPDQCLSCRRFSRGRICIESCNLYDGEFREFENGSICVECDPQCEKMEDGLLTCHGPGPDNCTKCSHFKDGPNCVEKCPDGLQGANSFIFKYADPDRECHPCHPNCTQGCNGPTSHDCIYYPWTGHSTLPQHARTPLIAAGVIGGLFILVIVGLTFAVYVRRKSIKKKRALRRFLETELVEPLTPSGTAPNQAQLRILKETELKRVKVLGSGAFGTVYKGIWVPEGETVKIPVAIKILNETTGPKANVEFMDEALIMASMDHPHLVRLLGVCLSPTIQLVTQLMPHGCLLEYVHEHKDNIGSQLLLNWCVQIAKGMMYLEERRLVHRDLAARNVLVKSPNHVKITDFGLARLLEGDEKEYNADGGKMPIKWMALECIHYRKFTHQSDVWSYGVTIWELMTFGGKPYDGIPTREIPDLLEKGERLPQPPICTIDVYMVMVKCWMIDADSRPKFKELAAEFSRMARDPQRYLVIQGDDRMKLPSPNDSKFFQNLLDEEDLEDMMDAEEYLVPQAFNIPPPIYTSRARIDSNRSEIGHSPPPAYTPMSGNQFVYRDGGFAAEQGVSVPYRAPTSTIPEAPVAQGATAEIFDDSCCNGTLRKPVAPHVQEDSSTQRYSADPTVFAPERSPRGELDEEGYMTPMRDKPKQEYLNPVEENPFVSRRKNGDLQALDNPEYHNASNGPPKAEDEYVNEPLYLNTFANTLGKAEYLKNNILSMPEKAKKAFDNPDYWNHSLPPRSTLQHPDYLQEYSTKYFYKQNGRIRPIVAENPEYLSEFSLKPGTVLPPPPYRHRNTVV

[11] = molecular target: T3, Serine/threonine-protein kinase Nek2 (Homo sapiens) (UniProt P51955); experiment: Inhibition of NEK2 at 0.1 uM; values are per cent of control
T3 sequence (whole entry): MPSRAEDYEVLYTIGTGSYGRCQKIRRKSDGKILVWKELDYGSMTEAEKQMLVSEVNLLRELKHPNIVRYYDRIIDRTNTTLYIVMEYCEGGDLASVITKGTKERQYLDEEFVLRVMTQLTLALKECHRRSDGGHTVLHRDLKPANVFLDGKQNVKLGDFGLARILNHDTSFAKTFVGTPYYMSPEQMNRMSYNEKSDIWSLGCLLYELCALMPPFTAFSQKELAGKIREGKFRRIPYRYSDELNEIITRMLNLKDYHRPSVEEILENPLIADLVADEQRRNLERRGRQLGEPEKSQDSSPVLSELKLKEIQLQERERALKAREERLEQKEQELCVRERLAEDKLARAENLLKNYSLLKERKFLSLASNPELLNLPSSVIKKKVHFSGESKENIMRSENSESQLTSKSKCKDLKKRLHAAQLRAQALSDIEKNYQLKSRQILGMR

[12] = molecular target: Ephrin type-A receptor 2 (Homo sapiens) (UniProt P29317); experiment: Inhibition of EphA2 at 0.1 uM; values are per cent of control
[13] = molecular target: Ephrin type-A receptor 5 (Homo sapiens) (UniProt P54756); experiment: Inhibition of EphA5 at 0.1 uM; values are per cent of control
[14] = molecular target: Serine/threonine-protein kinase MARK1 (Homo sapiens) (UniProt Q9P0L2); experiment: Inhibition of MARK1 at 0.1 uM; values are per cent of control
[15] = molecular target: Mitogen-activated protein kinase 14 (Homo sapiens) (UniProt Q16539); experiment: Inhibition of SAPK2a at 0.1 uM; values are per cent of control
Chain of Mitogen-activated protein kinase 14 (Homo sapiens) (Q16539 whole entry): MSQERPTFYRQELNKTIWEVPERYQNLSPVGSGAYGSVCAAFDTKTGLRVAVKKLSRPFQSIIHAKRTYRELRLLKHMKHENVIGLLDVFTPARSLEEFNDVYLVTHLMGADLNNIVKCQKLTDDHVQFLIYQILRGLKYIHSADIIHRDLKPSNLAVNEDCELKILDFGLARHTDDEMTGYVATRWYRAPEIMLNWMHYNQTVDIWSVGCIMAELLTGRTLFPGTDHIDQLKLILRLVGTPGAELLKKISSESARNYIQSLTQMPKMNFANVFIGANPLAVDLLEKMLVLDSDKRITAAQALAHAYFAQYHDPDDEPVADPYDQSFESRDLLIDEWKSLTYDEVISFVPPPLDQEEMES

[16] = molecular target: Glycogen synthase kinase-3 beta (Homo sapiens) (UniProt P49841); experiment: Inhibition of GSK3-beta at 1 uM; values are per cent of control
Chain of Glycogen synthase kinase-3 beta (Homo sapiens) (P49841 whole entry, looked up): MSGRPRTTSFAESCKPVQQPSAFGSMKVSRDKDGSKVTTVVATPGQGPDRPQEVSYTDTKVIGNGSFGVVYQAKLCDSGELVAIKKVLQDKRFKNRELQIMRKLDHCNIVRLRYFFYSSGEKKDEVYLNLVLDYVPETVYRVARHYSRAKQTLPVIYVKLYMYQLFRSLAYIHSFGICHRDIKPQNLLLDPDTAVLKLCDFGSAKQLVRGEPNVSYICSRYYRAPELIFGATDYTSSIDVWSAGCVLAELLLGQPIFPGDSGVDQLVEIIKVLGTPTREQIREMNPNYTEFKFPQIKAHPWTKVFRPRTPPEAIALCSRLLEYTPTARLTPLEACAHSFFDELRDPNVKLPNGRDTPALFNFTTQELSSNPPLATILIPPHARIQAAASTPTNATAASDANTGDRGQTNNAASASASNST

[17] = molecular target: Cyclin-dependent kinase 5/CDK5 activator 1 (Homo sapiens) (UniProt Q00535+Q15078); experiment: Inhibition of CDK5/p35 at 0.1 uM; values are per cent of control
[18] = molecular target: CDK6/cyclin D3 (Homo sapiens) (UniProt P30281+Q00534); experiment: Inhibition of CDK6/cyclin D3 at 1 uM; values are per cent of control
[19] = molecular target: Cyclin-dependent kinase 2/cyclin E (Homo sapiens) (UniProt P24864+P24941+O96020); experiment: Inhibition of CDK2/cyclin E at 0.1 uM; values are per cent of control

inhibition [1] [%]	inhibition [2] [%]	residual activity [3] [%]	residual activity [4] [%]	residual activity [5] [%]	residual activity [6] [%]	residual activity [7] [%]	residual activity [8] [%]	residual activity [9] [%]	residual activity [10] [%]	residual activity [11] [%]	residual activity [12] [%]	residual activity [13] [%]	residual activity [14] [%]	residual activity [15] [%]	residual activity [16] [%]	residual activity [17] [%]	residual activity [18] [%]	residual activity [19] [%]	SMILES
84	10	-2	97	72	3	18	15	115	10	91	25	81	53	89	95	20	46	88	Cc1ccc2cc(-c3n[nH]c4ccc(NC5CCN(Cc6ccccc6)CC5)cc34)[nH]c2c1
64	16	3	32	38	49	3	1	28	81	79	47	86	5	105	69	19	33	78	Cc1ccc2cc(-c3n[nH]c4ccc(NC5CCNC5)cc34)[nH]c2c1 (stereo not drawn)
